Assay results from different studies.
Protocols differ between the studies behind these lines.
Target: Casein kinase I isoform delta (CSNK1D, Homo sapiens, UniProt P48730)

With `Cn1cncc1[C@@](O)(COc1ccc(C#N)cc1-c1ccc(OC(F)(F)F)cc1)c1ccc(C#N)cc1` the remaining binding was 94% (cell-free assay; competition with immobilised ligand; 1 µM).
The remaining binding of `Nc1ncc(-c2nc(N3CCOCC3)nc(N3CCOCC3)n2)c(C(F)F)n1` is reported as 90% (binding; competition with immobilised ligand; 10 µM).
With `COc1ncccc1-c1cnn2ccc(N3CCN(C(=O)OC(C)C)CC3)nc12` the remaining binding was 85% (binding; competition with immobilised ligand; 1 µM).
With `CC(C)(C)c1cc(C=C(C#N)C#N)cc(Br)c1O` the remaining activity was 85.5% (enzyme activity; inhibitor; 0.5 µM).
`Cn1cc(-c2cccc(N3CCc4c(sc5c4CC(C)(C)C5)C3=O)c2CO)cc(Nc2ccncn2)c1=O` has an inhibition of 0% (enzyme activity; inhibitor; 1 µM).
For `Cc1nn(C)cc1-c1nc2c(N3CCN(Cc4ccc(Cl)cc4)CC3)c(Cl)cnc2[nH]1`, the remaining binding was 100% (binding; competition with immobilised ligand; 1 µM).
The remaining signal of `O=c1[nH]c2ccccc2n1C1CCN(Cc2ccc(-c3[nH]c4cc5ncnc5cc4nc3-c3ccccc3)cc2)CC1` is reported as 100% (cell-free assay; 0.5 µM).
With `Cn1cc(-c2cc(F)cc(N3CCn4c(cc5c4CCCC5)C3=O)c2CO)cc(Nc2ccc(N3CCN(C4COC4)CC3)cn2)c1=O` the inhibition was 6% (enzyme activity; inhibitor; 0.1 µM).
